# Only some compounds are listed: those with a hit (about 2.5% of all), similar ones and a draw of the others.
# sPLA2-III inh – human group III sPLA2 inhibitors, primary screen, biochemical, QFRET, BODIPY PC-A2 liposome substrate; Group 3 secretory phospholipase A2 (Homo sapiens), Q9NZ20; QFRET BODIPY PC-A2 liposome hydrolysis, fluorescence; inhibition, % at 12.2 µM; actives 0.56% (n = 370,000); AID 743126, 2013;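 active means inhibition above mean plus 3 SD of compounds lying within the high and low control bounds, cut at about 19% in these data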;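 further: 0% = median of test compound wells and 100% = no enzyme DMSO wells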
# Granule exo inh – LAMP-1 surface exposure blockers, TALL-104 cells – cell-based, flow cytometry, MLPCN library, primary screen; TALL-104 LAMP-1 surface exposure; cells stimulated with thapsigargin and PMA; inhibition, % at 10 µM; actives 0.66% (n = 360,000);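 active means inhibition above about 55%, limit read from the data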
# A1 inh – caspase 3/7 activation in MEF A1-2A-BIM cells, primary screen, A1 inhibitor project, cell-based, luminescence, HTS | Caspase-Glo 3/7 luminescence, 3 h; percent of clofoctol response, vehicle zero | caspase activation, % (test concentration not listed) | actives 0.066% (n = 330,000);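 active means over half of replicate activation scores above 10%, or exactly half above 10 with the replicate mean above 10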
# NTR1 ag – agonists of human NTR1, primary screen, imaging, U2OS cells, beta-arrestin-GFP, high content; NTR1-U2OS beta-arrestin-GFP spot imaging, agonist mode; actives 0.17% (n = 330,000); Neurotensin receptor type 1 (Homo sapiens), P30989; activation, % at 20 µM;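 active means activation at or above 40% of the spot to cytoplasm intensity ratio, with at least 20 cells analyzed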;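 further: 0% = DMSO without peptide and 100% = 100 nM NTR1 peptide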
# MC4R antagonist – MC4R antagonists of cAMP signaling, primary screen, cell-based, TR-FRET, antagonist arm of biased-ligand search | Melanocortin receptor 4 (Homo sapiens), P32245 | MC4R-expressing cells, MTII-stimulated cAMP, LANCE TR-FRET | inhibition, % at 6.5 µM | actives 0.48% (n = 360,000) | AID 540295, 2011;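 active means inhibition above its plate's cutoff, the mean of tested wells on that plate plus 3 SD, cut at about 29% in these data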;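 further: 0% = Melanotan II alone and 100% = Melanotan II plus saturating MCL0020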
# Target sequence (P32245 whole entry, looked up): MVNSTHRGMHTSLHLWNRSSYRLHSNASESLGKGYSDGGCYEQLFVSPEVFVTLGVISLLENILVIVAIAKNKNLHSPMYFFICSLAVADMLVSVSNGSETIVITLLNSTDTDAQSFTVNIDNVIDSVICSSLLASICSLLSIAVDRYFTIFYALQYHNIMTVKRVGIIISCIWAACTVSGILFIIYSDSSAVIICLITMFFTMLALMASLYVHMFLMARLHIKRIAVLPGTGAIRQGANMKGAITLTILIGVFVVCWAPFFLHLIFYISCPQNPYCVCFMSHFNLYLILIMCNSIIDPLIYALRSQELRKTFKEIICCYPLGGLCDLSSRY
#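 Material: human MC4R-expressing U2OS cells. Probe or stimulus: Melanotan II challenge. Dosing: 6.5 µM single dose. Times: 30-min compound, 1-h challenge, 1-h detection, room temperature. Technique: TR-FRET with Eu-cAMP and labeled anti-cAMP, 671 nm. Replication: singlicate.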
# MC4R barr agon – MC4R agonists recruiting beta-arrestin, primary screen, cell-based, luminescence, agonist arm of biased-ligand search. activation, % at 8.9 µM. Melanocortin receptor 4 (Homo sapiens), P32245. U2OS MC4R beta-arrestin complementation; percent of melanotan II response, DMSO zero. actives 0.98% (n = 360,000);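 active means activation above a per-plate cutoff, the mean activation of sample wells on that plate plus 3 SD, cut at about 8% in these data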
# Exocytosis CP01 – inhibitors of lytic granule exocytosis, confirmation, TALL-104 cells, flow cytometry, Cherry Pick01; shares compounds with Granule exo inh; LAMP-1 externalization; stimulated with PMA plus thapsigargin; inhibition, % at 10 µM; actives 11% (n = 1,500); AID 651954, 2012; in the data active means inhibition above about 60%;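 further: 0% = stimulated vehicle wells and 100% = unstimulated wells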
# * marks the source's active call; other numbers are inactive results; ? = inconclusive; / = not tested or not shown.
SMILES,sPLA2-III inh,Granule exo inh,A1 inh,NTR1 ag,MC4R antagonist,MC4R barr agon,Exocytosis CP01
COc1ccccc1C(=O)N/C(=C\c1cn(C)c2ccccc12)C(=O)NCCCn1ccnc1,-2,67*,2,-2,-8,0,-7
COc1ccc(CCNC(=O)c2cc(S(=O)(=O)N3CCc4ccccc43)ccc2F)cc1OC,-17,-1,/,/,14,0,/
CCOc1cccc2sc(N(CCN(C)C)C(=O)c3cc4ccccc4cc3OC)nc12,-3,59*,0,30,-5,3,15
CN(C)C(=O)c1ccc(NC(=O)COC(=O)C2(c3ccccc3)CCCC2)cc1,-1,76*,0,0,3,1,-5
COc1ccc(CNC2CCN(Cc3ccccc3)CC2)cc1,2,60*,1,-1,-5,1,-3
CCCN1C(=O)S/C(=C/c2ccc(N3CCOCC3)o2)C1=O,-4,34,0,-2,-4,0,/
CCN(CC)CCCC(C)NC(=O)c1c(NC(=O)c2ccccc2)sc2c1CCCC2 (stereo unspecified),-10,78*,1,5,10,0,-3
C[C@H](CO)N1C[C@H](C)[C@@H](CN(C)C(=O)Nc2ccc(C(F)(F)F)cc2)Oc2c(NC(=O)Nc3ccc(C(F)(F)F)cc3)cccc2C1=O,-25,-3,1,26,24,-1,/
COc1ccc2nc(SCC(=O)Nc3cc(C)on3)c(C#N)cc2c1,2,-7,0,-1,13,-1,/
CCN(CC(=O)Nc1ccc(OC)cc1)CC(=O)Nc1ccc(Br)cc1F,-15,0,1,1,15,-1,/
c1ccc(Oc2nc(-c3cccnc3)nc3ccccc23)cc1,-9,83*,0,7,-1,0,-3
CCn1nc(NC(=O)COC)c2cc3cccc(C)c3nc21,0,1,0,0,-9,0,/
COc1ccc(N2CCN(C(=O)C3CCN(S(=O)(=O)c4ccc5c(c4)CC(C)N5C(=O)C4CC4)CC3)CC2)cc1 (stereo unspecified),-21,/,/,/,/,/,/
COc1ccccc1CNc1nc(NCc2ccc3occc3c2)c2sccc2n1,-19,93*,/,/,-8,0,90*
Cc1cccc(COCC(CC(C)C)N2CCN(C(=O)c3ccc(C(C)(C)C)cc3)CCC2=O)c1 (stereo unspecified),2,66*,0,19,17,-1,-4
Cc1ccc2c(c1)C(=C(C#N)C#N)C(=O)N2CCN1CCOCC1,9,-5,1,1,9,-1,/
N#Cc1ccsc1NC(=O)CCN1CCN(C(c2ccccc2)c2ccccc2)CC1,-7,77*,0,1,15,7,-10
CCCCCCOC(=O)c1ccc(N)cc1,-6,-2,0,4,-5,4,/
O=S(=O)(c1ccc(SCCO)nc1)N1CCOCC1,3,60*,-1,0,-3,-3,-10
Cc1ccc(S(=O)(=O)n2ccc3c(OCCOCCNCc4ccc(F)cc4)cccc32)cc1,-9,75*,?,16,9,4,69*
Cc1ccc2oc(-c3ccc(C)c(NC(=S)NC(=O)c4cccs4)c3)nc2c1,1,4,0,-1,6,4,/
CCOC(=O)C1(CCOc2ccccc2)CCN(Cc2ccc(F)c(OC)c2)CC1,-10,72*,1,2,-1,2,-3
COc1ccc(-c2csc3ncnc(N4CCN(c5ccccc5OC)CC4)c23)cc1,-4,88*,0,10,14,5,-10
Cc1ccccc1C(=O)Nc1cccc(NC(=S)NC(=O)c2cccs2)c1,5,-6,0,12,9,5,/
CCc1nc2ccc(C(=O)NCc3ccc4c(c3)OCO4)cn2c1N(CC)CCOC,7,0,/,/,8,0,/
SMILES,sPLA2-III inh,Granule exo inh,A1 inh,NTR1 ag,MC4R antagonist,MC4R barr agon,Exocytosis CP01
C(=C\c1ccccc1)/CSc1nnc(Cc2cccs2)n1-c1ccccc1,-4,/,/,/,/,/,/
Cc1cc(-c2csc3ncnc(N4CCN(C)CC4)c23)cc(C)c1C,-9,96*,0,0,5,-1,1
COCCCNC(=O)C[C@H]1C[C@@]2(C(=O)OC)C(=C[C@H](C(C)(C)C)O[C@@H]2C)N(CCc2ccc(OC)c(OC)c2)C1=O,3,/,/,/,/,/,/
C[C@@H]1CN([C@H](C)CO)C(=O)c2c(c3ccccc3n2C)-c2ccccc2CO[C@H]1CN(C)Cc1ccc(Oc2ccccc2)cc1,-7,56*,/,/,6,-2,8
COc1ccccc1CCn1cnc(-c2cccc(Cl)c2)c1CC(C)C,4,/,/,/,/,/,/
CCOc1ccc(OCc2ccc(C(=O)N3N=C(C(F)F)CC3(O)C(F)F)o2)cc1 (stereo unspecified),-11,-2,0,0,3,8,/
CCC(C(=O)n1cccc1C#N)c1ccccc1C (stereo unspecified),-1,70*,0,0,5,0,-5
CCOc1cccc(CN2CCCC(C(=O)c3cc(Cl)ccc3OC)C2)c1O (stereo unspecified),-14,80*,1,7,-6,2,-9
O=C1CCC2CCCCC2(O)O1 (stereo unspecified),-3,64*,-1,3,1,-1,-3
COc1cccc(NC(=O)C2C3C=CC4(O3)C2C(=O)N(CCCN2CCCCC2)C4C(=O)NC2CCCCC2)c1 (stereo unspecified),2,-1,1,3,0,1,/
Cc1cccc(-c2cc(NC=O)c3ncc(-c4cccc(C(=O)N(C)C)c4)n3c2)c1,2,-2,/,/,-10,2,/
CCOC(=O)C1CCCC12Nc1cccc3cccc(c13)N2 (stereo unspecified),2,86*,/,/,-9,-1,-14
Cc1sc2ncnc(N3CCN(Cc4ccccc4)CC3)c2c1-c1ccc(F)cc1,3,65*,-1,12,16,2,-11
